As a reminder, the IC50 is the midpoint of a concentration-inhibition curve. The low end stands for higher potency, the high end for lower potency.

Two molecules from BindingDB's records for doi:10.1021/jm051126f (The Ohio State University, 2006) can be followed below.

This assay concerns the target T1, Aromatase (Homo sapiens, UniProt P11511).
T1 sequence (P11511 whole entry): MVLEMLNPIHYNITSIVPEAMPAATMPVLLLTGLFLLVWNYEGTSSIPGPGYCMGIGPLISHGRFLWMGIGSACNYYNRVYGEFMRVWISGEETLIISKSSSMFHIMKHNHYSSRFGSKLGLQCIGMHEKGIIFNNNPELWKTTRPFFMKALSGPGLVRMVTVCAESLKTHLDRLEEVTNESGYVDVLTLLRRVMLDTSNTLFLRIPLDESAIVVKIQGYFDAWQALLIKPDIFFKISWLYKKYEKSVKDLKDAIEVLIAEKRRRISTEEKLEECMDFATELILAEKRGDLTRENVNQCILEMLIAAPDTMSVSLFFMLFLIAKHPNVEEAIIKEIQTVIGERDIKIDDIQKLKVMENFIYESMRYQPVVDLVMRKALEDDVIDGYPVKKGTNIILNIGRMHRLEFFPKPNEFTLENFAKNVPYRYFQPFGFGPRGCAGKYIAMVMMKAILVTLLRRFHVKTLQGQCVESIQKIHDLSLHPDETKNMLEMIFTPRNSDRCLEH
Briefly: Inhibition of CYP450 aromatase activity in SK-BR-3 cells. The essentials:
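Tritium water release assay in intact SK-BR-3 cells. Cells were treated 24 h with compound or 0.1% DMSO vehicle, then the medium was changed and cells were given 100 nM [1β-3H]-androstenedione for 3 h. Protein was precipitated with TCA and the medium chloroform- and charcoal-extracted. Released 3H2O was counted and expressed per million cells (DNA assay). IC50 came from nonlinear regression on five concentrations in triplicate.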

Consider `COc1cc([N+](=O)[O-])ccc1NS(C)(=O)=O` [N-(2-methoxy-4-nitrophenyl)methanesulfonamide], for which the IC50 is > 25 µM.

As for `COc1cc([N+](=O)[O-])ccc1N(C)S(C)(=O)=O` [N-methyl-N-(2-methoxy-4-nitrophenyl)methanesulfonamide], the IC50 is > 25 µM.
